Shown are actives, neighbours in structure and some others; about 1.1% of the full set was active somewhere.
Arrestin-AP2 inh – inhibitors of beta-arrestin/AP2 binding, primary screen, biochemical, GPCR trafficking, flow cytometry. 340,000 tested, 0.31% active. inhibition, % at 10 µM. AID 504490, 2011. FITC-arrestin peptide / GST-AP2 beads; AP2 beta2 appendage carries R879A mutation;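 active = inhibition above a set limit, near 3 SD of compounds lacking own fluorescence, cut at about 54% in these data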;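 note: plate controls were DMSO wells for no effect and 5 µM unlabelled arrestin peptide for full effect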
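system = GST-tagged AP2 beta2-adaptin appendage (R879A) on 4 µm glutathione beads | reagent = FITC-labelled arrestin peptide probe, 50 nM final | schedule = compound with beads 12 min RT, then probe 1 h RT | signal = HyperCyt-sampled flow cytometry, FL1 channel, ex 488/em 535 nm | read-out = percent response from loss of bead-bound FITC fluorescence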
JMJD2C inh – inhibitors of GASC-1 histone demethylase, primary screen, biochemical, fluorescence, DELFIA europium. Lysine-specific demethylase 4C (Homo sapiens), Q9H3R0. GST-JMJD2C(1-420) H3K9me3 demethylation. inhibition, % at 2.35 µM. 330,000 tested, 0.069% active. AID 2099, 2009;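 active = more than half of a compound's replicate wells show inhibition beyond 50%, single wells judged on their own value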;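 note: signal counts dimethyl H3K9 product captured on neutravidin plate; 0% = median of DMSO wells and 100% = 0.3 times that DMSO median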
Target sequence (Q9H3R0 1-420 limits assumed): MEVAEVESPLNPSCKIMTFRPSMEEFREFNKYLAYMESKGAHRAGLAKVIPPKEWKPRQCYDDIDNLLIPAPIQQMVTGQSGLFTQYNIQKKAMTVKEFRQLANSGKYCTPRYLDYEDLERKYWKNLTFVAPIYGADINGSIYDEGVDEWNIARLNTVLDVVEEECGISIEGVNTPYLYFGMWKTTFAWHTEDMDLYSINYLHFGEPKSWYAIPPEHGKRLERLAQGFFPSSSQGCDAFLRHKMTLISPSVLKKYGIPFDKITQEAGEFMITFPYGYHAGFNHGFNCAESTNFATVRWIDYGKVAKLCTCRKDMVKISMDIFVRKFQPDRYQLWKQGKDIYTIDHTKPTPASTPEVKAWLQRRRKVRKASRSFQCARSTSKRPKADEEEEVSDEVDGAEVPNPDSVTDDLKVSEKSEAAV
FAS TE block – FAS thioesterase domain inhibitors, primary screen, biochemical, fluorescence intensity, uHTS. Fatty acid synthase (Homo sapiens), P49327. recombinant FAS-TE, OMFH fluorogenic substrate, fluorescence endpoint. inhibition, % at 15 µM. 360,000 tested, 0.67% active. AID 602261, 2012;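 active = compounds whose normalised, plate-corrected inhibition of enzyme fluorescence in the single-dose primary screen is 50% or more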;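 note: 0% = DMSO with enzyme and 100% = substrate without enzyme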
SENP1 inh – human SENP1 catalytic domain inhibitors, primary screen, biochemical, FRET, uHTS | 360,000 tested, 0.21% active | AID 624204, 2012 | Sentrin-specific protease 1 (Homo sapiens), Q9P0U3 | inhibition, % at 10 µM | recombinant SENP1 catalytic domain, CyPet-SUMO1-YPet FRET cleavage;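 active = inhibition at least 30% at 10 µM, raw YFP signal under a set limit, fluorescence ratio 0.5 to 1.5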;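 note: 0% = enzyme with DMSO and 100% = no enzyme wells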
Target sequence (Q9P0U3 419-644 limits assumed): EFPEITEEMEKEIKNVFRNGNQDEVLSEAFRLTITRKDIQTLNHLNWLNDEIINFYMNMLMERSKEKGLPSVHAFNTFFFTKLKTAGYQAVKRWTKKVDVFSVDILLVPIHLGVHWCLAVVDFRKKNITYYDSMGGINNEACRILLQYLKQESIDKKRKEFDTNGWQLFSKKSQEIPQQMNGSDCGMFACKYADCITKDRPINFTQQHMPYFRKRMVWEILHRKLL
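System: Recombinant human SENP1 catalytic domain, His6-tagged | Incubation: Enzyme reaction for 50 min at room temperature, dark | Medium: Tris pH 8 with BME, BSA, NP40 and catalase | Also added: 25 nM SUMO1 FRET substrate | Compound: 10 µM single point, 0.5% DMSO | Measured by: FRET fluorescence in CFP and YFP emission channels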
The depositor's hits bear a star; nt = no result shown.

SMILES | Arrestin-AP2 inh | JMJD2C inh | FAS TE block | SENP1 inh
O=C(COC(=O)CCc1ccc(S(=O)(=O)N2CCOCC2)cc1)NCc1ccccc1 | -21 | -1 | 0 | 1
Cc1ccc(CNC(=O)CCNC(=O)Cn2ccc3ccccc3c2=O)o1 | 4 | -1 | -6 | 2
O=C(Nc1ccc(Br)cc1)C1CC=CCC1C(=O)OCC1CCCO1 (stereo not given) | 4 | 3 | -6 | 3
COc1ccc2c(c1)OC[C@H]1[C@H]2N2C(=O)CNC(=O)[C@@]2(C)[C@H]1c1ccccc1 | nt | 59* | nt | nt
COc1cc(/C=C2\SC(=S)N(NS(=O)(=O)c3ccccc3)C2=O)ccc1O | 31 | 15 | -9 | 75*
Cc1c(Cl)c([N+](=O)[O-])nn1CCCC(=O)N1CCN(c2ccccc2)CC1 | -2 | 4 | 46 | 0
CC(CN1CCCC1)OC(=O)COc1ccccc1 (stereo not given) | -11 | 50* | -13 | 2
N#CCC(=O)N/N=C/c1cc([N+](=O)[O-])ccc1N1CCCC1 | -12 | 3 | 27 | -17
O=C(NCCO)Nc1ccc2nsnc2c1 | 30 | -3 | -15 | -18
COc1ccc(/C=C2/SC(=S)N(CC(=O)O)C2=O)cc1OCc1ccc(Cl)cc1 | -9 | 4 | -77 | -30
CNC[C@@H]1Oc2c(NC(=O)Nc3ccccc3)cccc2C(=O)N([C@@H](C)CO)C[C@H]1C | 19 | 51* | -2 | -3
COc1ccc2oc(=O)c(/C(C)=N/Nc3ccccc3)cc2c1 | 5 | 0 | -5 | -59
CCCNC(=O)NC(=O)CSc1nnc(C)n1N | 24 | 1 | -4 | 1
Nc1nn2c(-c3ccccc3)cc(=O)[nH]c2c1N=Nc1ccc(O)cc1 | 16 | 51* | 3 | 3
NC(=O)COc1cccc2cccnc12 | -5 | 74* | -2 | 3
C=CCn1c(SCc2c(C)noc2C)nc2cc(C(=O)O)ccc2c1=O | -7 | -5 | -4 | 1
CCC(C)NC(=O)CNC(=S)N(Cc1ccccc1)Cc1cccnc1 (stereo not given) | -3 | -6 | -7 | 1
CN(C)c1ccc(N=Cc2nc(-c3ccccc3)oc2OC(=O)c2ccccc2)cc1 | 7 | 77* | -11 | -29
CC(=O)[C@@H]1[C@@H]2C(=O)N(c3ccccc3F)C(=O)[C@@H]2[C@H]2c3ccccc3C=NN12 | 14 | -3 | -8 | -6
COc1ccccc1NC(=O)C(C)Sc1nnnn1C (stereo not given) | -6 | 0 | -9 | -1
CS(=O)(=O)N1CCC(Oc2cccc(C(=O)NCCCC3CCCC3)c2)CC1 | 61* | 9 | 12 | 0
Cc1cc2c(=Cc3ccc(N(C)C)cc3)c3ccccc3n2[n+]1C | 49 | nt | -1 | 41*
C[C@@]12C(=O)N(c3cccc(Cl)c3)C(=O)N1[C@H](c1ccc(Cl)cc1)[C@@H]1C(=O)N(C3CCCCC3)C(=O)[C@@H]12 | 7 | -9 | 59* | 1
CCCCN(C)C(=O)c1sc(=O)n(Cc2c(C)cccc2C)c1C | nt | nt | 1 | 0
COc1ccc(N2C(=O)N3[C@H](c4ccc(Cl)cc4)[C@@H]4C(=O)N(C5CCCCC5)C(=O)[C@@H]4[C@]3(C)C2=O)cc1 | 7 | 3 | 32 | 3
SMILES | Arrestin-AP2 inh | JMJD2C inh | FAS TE block | SENP1 inh
Cc1ccc(C2(C(F)(F)F)NC(=O)N3CCCN=C3S2)cc1 (stereo not given) | 3 | 5 | -7 | 0
COc1ccc2c(c1)OC[C@H]1[C@H]2N2C(=O)c3cc(C)ccc3NC(=O)[C@@]2(C)[C@H]1c1ccccc1 | -4 | 10 | 76* | -5
C[C@H](CO)N1C[C@H](C)[C@@H](CN(C)C(=O)Nc2ccc(C(F)(F)F)cc2)Oc2c(NC(=O)Nc3ccccc3)cccc2C1=O | 6 | nt | 64* | -2
Nc1ccccc1Nc1ccccc1 | 9 | -5 | -7 | 49*
CC(C)Cn1c(N)c(C(=O)COC(=O)c2cccc(F)c2)c(=O)n(C)c1=O | 5 | nt | 3 | 1
NS(=O)(=O)c1ccc(CCNC(=O)CSc2ccccc2)cc1 | 10 | 51* | -14 | -1
Nc1cc(N)c(OCC(F)(F)F)cc1OCC(F)(F)F | 27 | 13 | -11 | 32*
COCCCNC(=O)/C(C#N)=C1\N=C(NC(=O)c2cccs2)c2ccccc21 | -2 | nt | 5 | -29
CCCC(C(=O)NCc1ccco1)N(CC1CCCO1)C(=O)CNS(=O)(=O)c1ccc(F)cc1 (stereo not given) | 24 | 1 | -4 | 1
Cc1[nH]c2ccccc2c1C(=O)C(=O)Nc1ccc2c(c1)OCCO2 | -8 | -4 | 1 | 1
C[C@H]1CN(CCc2ccccc2)C(=O)[C@@H]1CC(=O)NCc1ccccc1 | 4 | 61* | -1 | -1
COc1cc(/C=C2/SC(=S)N(c3c(C)n(C)n(-c4ccccc4)c3=O)C2=O)ccc1O | 4 | 4 | -4 | 46*
CC(C)C[C@@]12C(=O)N(c3cccc(F)c3)C(=O)N1[C@H](c1ccc(Cl)cc1)[C@@H]1C(=O)N(C3CCCCC3)C(=O)[C@@H]12 | -7 | -2 | 62* | 2
O=CNc1cc(-c2ccsc2)cn2c(-c3ccccc3)cnc12 | nt | nt | 13 | -19
O=C(CCC1CCCCC1)Nc1cccnc1 | 3 | 8 | -2 | 4
CCCCc1ccc(S(=O)(=O)N/N=C(/C)c2ccncc2)cc1 | 19 | 1 | 1 | 0
CCc1noc(C)c1C(=O)NNC(=O)c1ccc(N(CC)CC)cc1 | -5 | 5 | 0 | 0
Cc1cccc(C)c1NC(=O)C1CCCCN1C (stereo not given) | 12 | -1 | -6 | 1
CCn1cc(C(=O)NCc2ccc(Cl)cc2)c(=O)c2cc(S(=O)(=O)N3CCOCC3)ccc21 | -4 | -2 | 12 | 1
COc1ccc(NC(=O)N(C)C[C@H]2Oc3c(NC(=O)Nc4ccc(C(F)(F)F)cc4)cccc3C(=O)N([C@H](C)CO)C[C@@H]2C)cc1 | 3 | nt | 62* | 0
CC[C@@]1(O)C(=O)OCc2c1cc1n(c2=O)Cc2cc3c(N)cccc3nc2-1 | 36 | 9 | -14 | 32*
Cc1ccccc1NC1=C(C(=O)c2ccccc2)N(C)S(=O)(=O)c2ccccc21 | -1 | 4 | 32 | 22

Bioassay records as filed in PubChem BioAssay.
